The values below come from ChEMBL document CHEMBL4513216, “Probing the Open Global Health Chemical Diversity Library for Multistage-Active Starting Points for Next-Generation Antimalarials” (ACS Infect Dis, 2020).

Each structure is given as a SMILES string.

A short description of the series: Toxicity liver stage against HepG2, at 10uM. It counts as cell-based. On the set-up: test concentration 10 uM, cell line HepG2-A16-CD81EGFP. The conditions noted are these: human, HepG2-A16-CD81EGFP cells; read-out: INHIBITION
Summed up:
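Uninfected HepG2-A16-CD81EGFP cells, 3 × 10^3 per well, 1536-well, plated on prespotted compound at 10 μM final, parasite-free screening media added to match infected plates; puromycin 10 μM positive, DMSO 0.5% negative; run in parallel with 48 h PbLuc assay at 37 °C, 5% CO2; viability by CellTiter-Glo luminescence, normalized to controls.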
`Cc1ccc(CN(C)C(=O)NCC(C)(C)NS(C)(=O)=O)s1`: the cytotoxicity at 10 µM is -0.422%.
On to `Cc1n[nH]c(C)c1C1COCCN1C(=O)Cc1ccccc1F` (stereo unspecified), for which the cytotoxicity at 10 µM is -2.46%.
As for `Nc1ncc(CN2C[C@H](C3CC3)[C@@H](N)C2)cn1`, the cytotoxicity at 10 µM was -44.6%.
For the compound `COc1ccc2c(c1)C(=O)NC1(CC2)CCN(Cc2ccccn2)C1` (stereo unspecified), the cytotoxicity at 10 µM was found to be 4.51%.
Regarding `CCC1c2cccn2CCN1S(=O)(=O)N1CCOCC1` (stereo unspecified), the cytotoxicity at 10 µM is 7.25%.
With `CCn1cc(CN(C)S(=O)(=O)c2ccc(C(C)C)cc2)cn1`, the cytotoxicity at 10 µM was 20.1%.
As for `COCC(=O)N1C[C@H]2CNC[C@@]2(C(=O)NCc2cc(C)n[nH]2)C1`, the cytotoxicity at 10 µM came out at 8.29%.
For `c1cncc(NCCNC2CCSC2)c1` (stereo unspecified), the cytotoxicity at 10 µM was -3.22%.
In the case of `Cc1ccc(C(=O)CN(C2=NCCCCC2)c2ccccc2)cc1`, the cytotoxicity at 10 µM came to 17.7%.
With `Fc1ccc(C2(NCc3ccccc3)CCOCC2)cc1`, the cytotoxicity at 10 µM was -9.91%.
On to `CCCc1nnsc1C(=O)NCC1CCN(c2ccccn2)CC1`, for which the cytotoxicity at 10 µM is -16.7%.
In the case of `CCOCc1cccc(S(=O)(=O)N2CCSCC2)c1`, the cytotoxicity at 10 µM turned out to be 1.26%.
Take `CCN1CC2(CCN(C(=O)N(C)C)CC2)COc2ccccc2S1(=O)=O`: the cytotoxicity at 10 µM is 6.55%.
As to `O=C(N1CCCC1)N1CCC2(CCCN(CCOc3ccccc3)C2)C1` (stereo unspecified), the cytotoxicity at 10 µM is 11.3%.
In the case of `CCC(CC)C(=O)NCc1cn2cc(Br)ccc2n1`, the cytotoxicity at 10 µM was found to be 5.17%.
As to `COCCC(=O)N1CCOCC(Cc2ccc3c(ccn3C)c2)C1` (stereo unspecified), the cytotoxicity at 10 µM turned out to be 6.66%.
For the compound `Cn1cccc1C(=O)NCc1cnc2n1CCN(C(=O)N1CCCC1)C2`, the cytotoxicity at 10 µM was -5.61%.
As for `Cc1ccc(NC(=O)C2CSCN2C(=O)c2cccnc2)c(C)c1` (stereo unspecified), the figure is -1.9%.
Turning to `CN(C)CCCC(=O)NC1CC(C)(C)Cc2nc(C(C)(C)C)ncc21` (stereo unspecified), the cytotoxicity at 10 µM was 15.2%.
As for `COc1ncccc1CNC(=O)c1ccc(C)[nH]c1=O`, the figure is -2.22%; as for `CCn1ccnc1CN1CCCN(C(=O)c2cc(Cl)c[nH]2)CC1`, -9.6%; as for `Cc1cc(C(C)NC(=O)Cn2nc(C)c3ccccc3c2=O)c(C)o1` (stereo unspecified), -5.3%.
For `Cn1cc(-c2nnn3c2COC(CNCC2CCOCC2)C3)cn1` (stereo unspecified), the cytotoxicity at 10 µM is 0.171%.
As for `COc1cccc(CC(=O)NCCc2nnc3n2CCCCC3)c1`, the cytotoxicity at 10 µM is -18.4%.
`Cc1cc(NC(=O)Nc2ccc3c(ccn3CCN(C)C)c2)n(C)n1`: the cytotoxicity at 10 µM was 3.38%.
Consider `Cc1ccccc1CN1CCCC1c1cccc(Nc2nccs2)n1` (stereo unspecified), for which the cytotoxicity at 10 µM was determined as 13.3%.
As to `Cc1ccc(NC(=O)c2cccc(N(C)C)c2)nc1`, the cytotoxicity at 10 µM was 8.77%.
Consider `COc1c(C2CCCN2C(=O)c2c(C)noc2C(C)C)c(C)nn1C` (stereo unspecified), for which the cytotoxicity at 10 µM stood at 8.88%.
Consider `CCn1cc(CN2CCCN(C(=O)CCSC)CC2)cn1`, for which the cytotoxicity at 10 µM was -1.11%.
Turning to `CCc1cc(N[C@H]2CCC[C@H]2O)n2nccc2n1`, the cytotoxicity at 10 µM was -4%.
For the compound `CNC(=O)CN1CCC(NC(=O)Cc2ccccc2OC(C)C)CC1`, the cytotoxicity at 10 µM was -2.14%.
As for `O=C(c1cc2cccc(F)c2[nH]1)N1C[C@@H](O)[C@H](N2CCOCC2)C1`, the cytotoxicity at 10 µM amounted to 0.0453%.
`CN(Cc1n[nH]c2c1CCCC2)c1cc(N2CCOCC2)nc(N)n1`: the cytotoxicity at 10 µM is -7.7%.
With `Cn1ccnc1C1CCCN(C(=O)c2cc(F)cc(F)c2)C1` (stereo unspecified), the cytotoxicity at 10 µM stood at 18.4%.
Turning to `COCc1nc(C(=O)NS(=O)(=O)c2cc(C)ccc2C)cs1`, the cytotoxicity at 10 µM was -4.04%.
As for `C[C@H](NC(=O)N1CCN(c2ccc(Cl)cc2)CC1)C(=O)N1CCSCC1`, the cytotoxicity at 10 µM was -6.3%.
Regarding `Cc1ccc(S(=O)(=O)n2ccn(C(=O)COc3ccccc3)c2=O)cc1`, the cytotoxicity at 10 µM was 5.34%.
As for `CC(C)NC(=O)c1ccc2c(c1)nc1n2CCN(Cc2ccccc2)C1`, the figure is 6.61%; as for `CN1C(=O)CC(c2ccccc2)C12CCN(CC1CCOCC1)CC2` (stereo unspecified), 1.02%.
Consider `COCC1CC2(CCN(Cc3cnn(C)c3)CC2)CN1c1ncccn1` (stereo unspecified), for which the cytotoxicity at 10 µM is -8.19%.
`O=C(CSC1CCCC1)N1CCN(C(=O)C2CC2c2ccccc2)CC1` (stereo unspecified): the cytotoxicity at 10 µM is -4.74%.
As for `CCCn1cc(NC(=O)c2cccc(CN3CC=CC3)c2)nn1`, the figure is -147%.
For `Cn1nc(C(=O)N2CCOCC2)cc1C(=O)Nc1ncc(Cl)cc1Cl`, the cytotoxicity at 10 µM stood at 12.5%.
For the compound `Cc1c(C(=O)N2CCN(c3ncccn3)CC2)n(C)c2ccc(Cl)cc12`, the cytotoxicity at 10 µM amounted to 3.99%.
`CN(C)S(=O)(=O)N1CCN(c2nccc(C(F)(F)F)n2)CC1`: the cytotoxicity at 10 µM is -7.04%.
Turning to `CCOC(=O)NC1CCCN(Cc2ccc(-n3cncn3)c(C)c2)C1` (stereo unspecified), the cytotoxicity at 10 µM came out at 2.12%.
As for `CCc1ccc(CN(C/C=C/c2ccccc2)CCOC)nc1`, the cytotoxicity at 10 µM turned out to be 10.2%.
In the case of `COc1ccc(C)cc1CN1CCC(c2cc3ncccc3cn2)CC1`, the cytotoxicity at 10 µM was 20.5%.
With `CN(C)CCCn1ccc(-c2cccc(-c3ccccn3)c2)n1`, the cytotoxicity at 10 µM is -6.02%.
Regarding `O=C(CCCN1CCOC1=O)Nc1cnn(-c2ccccc2Cl)c1`, the cytotoxicity at 10 µM was -4.56%.
With `CN1CCCN(c2nc(C3CCCC3)nc3c2cnn3C)CC1` the figure was -3.9%; with `Cc1nn(Cn2ccc(C(=O)N3CCC(C)CC3)n2)c(C)c1Cl`, -2.36%; with `Cc1ccc(C(=O)N2CCN(CC(O)c3ccc(F)cc3)CC2)s1` (stereo unspecified), -8.93%.
With `Cc1nc(NC(=O)CNC(=O)c2c(F)cccc2Cl)n[nH]1` the figure was -10.2%.
As for `Cc1cnn(CC(C)NCc2nc(-c3ccco3)no2)c1` (stereo unspecified), the figure is -16%; as for `NC(=O)COc1cccc(CN2CCc3cncnc3C2)c1`, -12.9%.
For the compound `Cc1ccccc1CC(C)(C)NC(=O)c1cccc(OCC(N)=O)c1`, the cytotoxicity at 10 µM was 2.93%.
Take `CN(Cc1n[nH]c2c1CCC2)C(=O)c1cccc(CCC(C)(C)O)c1`: the cytotoxicity at 10 µM amounted to 3.01%.
Take `FC(F)(F)c1ccc2nc([C@H]3CCN(C4CCOCC4)C3)[nH]c2c1`: the cytotoxicity at 10 µM is 0.354%.
With `CC(Cc1cccc(Cl)c1)NC(=O)NCc1ncnn1C` (stereo unspecified), the cytotoxicity at 10 µM came to 8.52%.
Consider `O=C(c1ccn(COc2ccc(F)cc2)n1)N1CCCCCC1`, for which the cytotoxicity at 10 µM stood at 9.84%.
As for `CNC(=O)c1cccc(CCNc2ccccn2)c1`, the cytotoxicity at 10 µM came to 1.68%.
As for `COCCN1CCC12CCN(C(=O)c1ccsc1)CC2`, the figure is -145%; as for `Cc1nnc([C@H]2C[C@H]3OCC[C@H]3N(S(=O)(=O)N(C)C)C2)o1`, -8.44%; as for `CN(CC(F)(F)F)C(=O)CNC(=O)Cc1cccc(O)c1`, 5.37%.
`N#Cc1ccc(CN2C[C@@H]3OCC(=O)N[C@@H]3C2)cc1`: the cytotoxicity at 10 µM was -3.01%.
As for `Cc1nn(C)c2c(=O)n(Cc3ccccc3)nnc12`, the cytotoxicity at 10 µM is 5.53%.
Regarding `O=C1NCCCC[C@@H]1Nc1ccc(-c2nc(C3CC3)no2)cn1`, the cytotoxicity at 10 µM amounted to 2.87%.
Regarding `CN(CCc1nc2cc(Cl)ccc2[nH]1)C(=O)c1ncn[nH]1`, the cytotoxicity at 10 µM is -53.7%.
For the compound `CCCS(=O)(=O)NCC(C)c1ccc(F)c(F)c1` (stereo unspecified), the cytotoxicity at 10 µM was -6.82%.
With `O=S(=O)(NCC1(O)CCOc2ccccc21)c1ccc(Cl)s1` (stereo unspecified) the figure was 6.87%.
For `COc1ccccc1OCC(=O)NS(=O)(=O)c1ccc(Cl)cc1F`, the cytotoxicity at 10 µM was determined as 2.28%.
Turning to `CCOc1ccc([C@@H]2N[C@H](c3nccs3)Cc3ccsc32)cc1OC`, the cytotoxicity at 10 µM is 38%.
`Cn1ccnc1C(=O)N1CCOC(Cc2ccccc2Cl)C1` (stereo unspecified): the cytotoxicity at 10 µM is -12.2%.
For the compound `Cc1n[nH]c(C2CN(Cc3nnc(C4CCC4)o3)CCO2)n1` (stereo unspecified), the cytotoxicity at 10 µM is -3.72%.
As for `OC(COCc1cccs1)CN1CCc2c(ncn2C2CC2)C1` (stereo unspecified), the figure is -4.29%; as for `CCC[C@H]1CN(CCCO)C[C@@H]1NC(=O)Cn1cc(C)cn1`, 1.39%.
As for `COc1cccc(-n2c(SCC(=O)O)nnc2-c2cn[nH]c2)c1`, the figure is -6.76%; as for `CC(C)c1noc(C(C)N2CCN(Cc3cccc(C#N)c3)CC2)n1` (stereo unspecified), -14.3%; as for `CCCn1cc(NC(=O)NCC2CCS(=O)(=O)C2)nn1` (stereo unspecified), 0.186%.
As for `COCC(=O)N1CCCC2(CCN(CCN3CCCC3)CC2)C1`, the figure is 4.71%.
On to `Cn1ccnc1CN1CCOC[C@H]1c1nc(C(C)(C)C)co1`, for which the cytotoxicity at 10 µM was -4.13%.
Take `CCc1ccc2nc(C)cc(C(=O)N[C@@H]3C[C@@H](CO)N(C)C3)c2c1`: the cytotoxicity at 10 µM amounted to 2.35%.
Consider `CC(=O)N(Cc1ccc(NCc2cnn(C(C)(C)C)c2)cc1)C(C)C`, for which the cytotoxicity at 10 µM is -3.44%.
In the case of `Cc1nnc(CN(C)Cc2ccc(C(=O)Nc3sccc3C#N)cc2)o1`, the cytotoxicity at 10 µM is -6.88%.
With `COCc1ccccc1CNC(=O)CNc1ccccc1C(C)=O` the figure was 3.49%; with `CCn1ccnc1CN1CCN(Cc2ccc(C)o2)[C@@H]2CS(=O)(=O)C[C@@H]21`, -11.2%.
`COCc1n[nH]c2c1CN(C(=O)c1ccncc1)C2`: the cytotoxicity at 10 µM was 16.6%.
Take `CCNC(=O)[C@@H]1C[C@H](NC(=O)c2cncnc2C)CN1CCCSC`: the cytotoxicity at 10 µM was -11.7%.
As for `CC(C)OCc1cccc(NC(=O)N2CCCC(CCC(N)=O)C2)c1` (stereo unspecified), the figure is 3.49%.
Regarding `Cc1noc(CN(C)c2nc(-c3ccco3)nc3c2CCN(C)CC3)n1`, the cytotoxicity at 10 µM is -0.0198%.
With `Cc1cc(C[C@@H]2COC[C@@H]2NC(=O)CNC(=O)N(C)C)on1` the figure was 2.57%.
For `O=C(c1cncc(Br)c1)N1CCC(O)(Cn2ccc3ccncc32)CC1`, the cytotoxicity at 10 µM was 2.44%.
Turning to `CC(C)c1nc(CN(C)S(=O)(=O)c2cccs2)cs1`, the cytotoxicity at 10 µM was -48.8%.
Turning to `Cc1ccc(S(=O)(=O)NC(=O)CCc2cscn2)cc1Cl`, the cytotoxicity at 10 µM was determined as 8.9%.
On to `COc1cc(C(=O)Nc2nc(C)no2)ccc1OC(F)F`, for which the cytotoxicity at 10 µM was -4.29%.
